The text below walks through data of PubChem BioAssay.

Molecules are shown by their SMILES. Calls of active or inactive are those of the source.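 The calls were made as follows, unless noted: active = viability at or below 30% in both replicate assays; inconclusive = viability at or below 30% in just one of the two assays; inactive = the rest.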

Assay [1] is described as follows: SK-BR-3 cell growth inhibitors, pilot screen, 24 h, human (AID 572;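 active = viability at or below 10% of carrier control in both of two separate runs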;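 also: compound exposure lasted between 18 and 24 h rather than exactly 24 h; 100% = carrier-treated control wells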). To be noted: SK-BR-3 viability, CellTiter-Glo luminescence, at 10 µM, stronger effect = lower value. On the technique in general: Cellular ATP, detected with luciferase, serves as a proxy for viable cell number.
A short description of assay [2]: HUVEC growth inhibition – cell-based, human, primary screen (AID 575).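 Also: 100% = median of untreated cell wells with 0.1% DMSO on each plate.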 As to conditions: HUVEC proliferation, CellTiter-Glo luminescence, 72 h; at 10 µM; stronger effect = lower value. In short, it runs like this:
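Material: primary human umbilical vein endothelial cells / Schedule: 72 h exposure, 37 °C, 5% CO2, 30 min RT equilibration / Signal: ATP-based CellTiter-Glo luminescent read / Read-out basis: percent of median DMSO-control luminescence / Control set: 32 DMSO-only cell-control wells (high), 32 MePR drug-control wells (low) per plate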

Assay [3] in a line: growth inhibitors of H69AR lung tumor, primary screen, human, duplicate replicates (AID 580;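 active = viability at or under a set limit in both replicates, limit being median viability minus 3 SD, cut at about 48% in these data, passing the limit was not always enough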;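 also: 100% = mean luminescence of untreated wells and 0% = no signal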). As to conditions: H69AR lung tumor cells viability, ATP luminescence, 72 h; at 10 µM; stronger effect = lower value.
Assay [4] in a line: reversal of MRP1-mediated doxorubicin resistance, pilot screen, H69AR cells, doxorubicin co-treatment (AID 601;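 active = viability loss from added drug above about 55%, and viability with drug at most 40%, in both replicates, limit read from the data, passing the limit was not always enough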). To be noted: CellTiter-Glo, 72 h, at 10 µM; for differential viability (reversal): stronger effect = higher value.
Assay [5] can be described thus: 384-well plate pilot, post-Golgi transport modulator project, inhibition of yeast transport mutant growth (AID 636; in the data active = inhibition above about 31%). As to conditions: absorbance 615 nm, about 18 h, stronger effect = higher value.
Assay [6] can be described thus: growth suppression of yeast trafficking mutant, preliminary HTS, modulators of trafficking downstream of Golgi apparatus project, 1536-format plate, OD 615 nm (AID 637; in the data active = inhibition above about 30%). To be noted: yeast transport mutant growth, absorbance 615 nm, 18 h; stronger effect = higher value.
Where [7] appears, read: H69AR cells + 2 uM doxorubicin, measured here: viability with 2 uM doxorubicin, stronger effect = lower value.
The mark [8] stands for this setting: H69AR cells, compound alone cytotoxicity.

On to `Cn1nnnc1SCC1=C(C(=O)O)N2C(=O)[C@@H](NC(=O)[C@H](O)c3ccccc3)[C@H]2SC1`, for which the viability is 132% (inactive) in assay [1]; 82.9% (inactive) in assay [2]; 99.2% (inactive) in assay [3]; 96.6% in assay [4] (setting [7]); 99.2% in assay [4] (setting [8]). In addition, the differential viability (reversal) in assay [4] (H69AR cells + 2 uM doxorubicin) was 2.56% (inactive). The figures for the inhibition in assay [5] and in assay [6] were -1.3% (inactive) and 0.33% (inactive), respectively.
As to `CCn1cc(C(=O)O)c(=O)c2ccc(C)nc21`, the viability is 106% (inactive) in assay [1]; 92.1% (inactive) in assay [2]; 101% (inactive) in assay [3]; 100% in assay [4] (setting [7]); 101% in assay [4] (setting [8]). Besides, the differential viability (reversal) in assay [4] (H69AR cells + 2 uM doxorubicin) was 0.53% (inactive). In addition, the values for the inhibition in assay [5] and in assay [6] were -0.78% (inactive) and -3.83% (inactive), respectively.
Consider `NS(=O)(=O)c1cc2c(cc1Cl)NC=NS2(=O)=O`, for which the viability in assay [1] was 104% (inactive); in assay [2], 93.9% (inactive); in assay [3] it was 100% (inactive); in assay [4] (setting [7]), 95.9%; in assay [4] (setting [8]), 100%. Besides, the differential viability (reversal) in assay [4] (H69AR cells + 2 uM doxorubicin) was 4.17% (inactive). For the same compound, the inhibition was 0.13% (inactive) in assay [5] and 1% (inactive) in assay [6].
Regarding `C/C=C(\CS(=O)(=O)c1ccccc1)S(=O)(=O)c1ccccc1`, the viability in assay [1] was 110% (inactive); in assay [2], 85.1% (inactive); in assay [3], 6.84% (active); in assay [4] (setting [7]) it was 7.22%; in assay [4] (setting [8]), 6.84%. In addition, the differential viability (reversal) in assay [4] (H69AR cells + 2 uM doxorubicin) is -0.38% (inactive). Besides, the inhibition in assay [5] was -0.91% (inactive); in assay [6], -4.26% (inactive).
Turning to `CCCc1ccccc1OCCNC(C)=O`, the viability was 103% (inactive) in assay [1]; 99.5% (inactive) in assay [2]; 102% (inactive) in assay [3]; 90.4% in assay [4] (setting [7]); 102% in assay [4] (setting [8]). In addition, in assay [4] (H69AR cells + 2 uM doxorubicin), the differential viability (reversal) was 11.2% (inactive). In addition, the inhibition in assay [5] was -3.87% (inactive); in assay [6], 0% (inactive).
`Cc1ccc(NC(=O)c2ccco2)c(NC(=O)CN2C(=O)c3ccccc3C2=O)c1`: the viability in assay [1] is 97% (inactive); in assay [2], 110% (inactive); in assay [3], 87.6% (inactive); in assay [4] (setting [7]), 106%; in assay [4] (setting [8]), 87.6%. The differential viability (reversal) in assay [4] (H69AR cells + 2 uM doxorubicin) is -18.2% (inactive). Also, the results for the inhibition in assay [5] and in assay [6] were -0.41% (inactive) and 3.27% (inactive), respectively.
As to `CCOC(=O)C1=C(C)Nc2nc(SCC(=O)OC)nn2C1c1cc(F)cc(F)c1` (stereo not drawn), the viability in assay [1] was 91.5% (inactive); in assay [2], 75.4% (inactive); in assay [3] it was 92.9% (inactive); in assay [4] (setting [7]), 85.7%; in assay [4] (setting [8]), 92.9%. Besides, the differential viability (reversal) in assay [4] (H69AR cells + 2 uM doxorubicin) is 7.16% (inactive). Moreover, the values for the inhibition in assay [5] and in assay [6] were -8.24% (inactive) and 2.06% (inactive), respectively.
Take `CCCCOc1ccccc1C1C(C(N)=O)=C(C)Nc2nnnn21` (stereo not drawn): the viability in assay [1] is 110% (inactive); in assay [2], 98.3% (inactive); in assay [3], 93.3% (inactive); in assay [4] (setting [7]), 86.6%; in assay [4] (setting [8]), 93.3%. Besides, in assay [4] (H69AR cells + 2 uM doxorubicin), the differential viability (reversal) is 6.69% (inactive). Moreover, the values for the inhibition in assay [5] and in assay [6] were -3.9% (inactive) and 0.82% (inactive), respectively.
With `COc1ccc(-c2nnc(SCC(=O)Nc3sc4c(c3C#N)CCC4)n2CC2CCCO2)cc1` (stereo not drawn), the viability was 89% (inactive) in assay [1]; 97% (inactive) in assay [2]; 93.8% (inactive) in assay [3]; 74.4% in assay [4] (setting [7]); 93.8% in assay [4] (setting [8]). Moreover, the differential viability (reversal) in assay [4] (H69AR cells + 2 uM doxorubicin) is 19.5% (inactive). Besides, the inhibition in assay [5] was 2.43% (inactive); in assay [6], -1.43% (inactive).
As to `N#CC1=C(N)OC2=C(CCC/C2=C/c2ccoc2)C1c1ccoc1` (stereo not drawn), the viability was 87% (inactive) in assay [1]; 99.1% (inactive) in assay [2]; 80.8% (inactive) in assay [3]; 77.9% in assay [4] (setting [7]); 80.8% in assay [4] (setting [8]). In addition, the differential viability (reversal) in assay [4] (H69AR cells + 2 uM doxorubicin) is 2.94% (inactive). The inhibition in assay [5] was -5.95% (inactive); in assay [6] it was 0.18% (inactive).
`CC(O)Cn1cnc2c1c(=O)n(C)c(=O)n2C` (stereo not drawn): the viability is 107% (inactive) in assay [1]; 106% (inactive) in assay [2]; 95.8% (inactive) in assay [3]; 96.1% in assay [4] (setting [7]); 95.8% in assay [4] (setting [8]). Also, the differential viability (reversal) in assay [4] (H69AR cells + 2 uM doxorubicin) is -0.25% (inactive). Also, the inhibition in assay [5] was -1.04% (inactive); in assay [6] it was 0.17% (inactive).
Take `CCOC(=O)Cn1nnc(-c2ccc(SC)cc2)n1`: the viability in assay [1] is 96% (inactive); in assay [2], 100% (inactive); in assay [3] it was 98% (inactive); in assay [4] (setting [7]) it was 92.3%; in assay [4] (setting [8]), 98%. Moreover, in assay [4] (H69AR cells + 2 uM doxorubicin), the differential viability (reversal) was 5.72% (inactive). Further, the inhibition in assay [5] was -8.38% (inactive); in assay [6], -4.36% (inactive).
In the case of `COP(C)(=O)c1c(C)nn(-c2ccccc2)c1C` (stereo not drawn), the viability in assay [1] is 122% (inactive); in assay [2], 104% (inactive); in assay [3] it was 96.3% (inactive); in assay [4] (setting [7]), 94.5%; in assay [4] (setting [8]), 96.3%. Moreover, the differential viability (reversal) in assay [4] (H69AR cells + 2 uM doxorubicin) is 1.8% (inactive). For the same compound, the inhibition in assay [5] was 0.39% (inactive); in assay [6], 1.15% (inactive).
Consider `CCOc1nc(-c2ccncc2)nc2ccccc12`, for which the viability is 100% (inactive) in assay [1]; 93.7% (inactive) in assay [2]; 92.6% (inactive) in assay [3]; 92.1% in assay [4] (setting [7]); 92.6% in assay [4] (setting [8]). In assay [4] (H69AR cells + 2 uM doxorubicin), the differential viability (reversal) was 0.47% (inactive). Besides, the inhibition in assay [5] was -7.4% (inactive); in assay [6], 9.35% (inactive).
On to `O=S(=O)(c1ccc2c(c1)OCCO2)N1CCC(n2nnc3cc(F)ccc32)CC1`, for which the viability in assay [1] is 91% (inactive); in assay [2] it was 74.8% (inactive); in assay [3], 84.2% (inactive); in assay [4] (setting [7]) it was 90.1%; in assay [4] (setting [8]), 84.2%. Also, in assay [4] (H69AR cells + 2 uM doxorubicin), the differential viability (reversal) was -5.86% (inactive). Moreover, the values for the inhibition in assay [5] and in assay [6] were -9.04% (inactive) and -1.77% (inactive), respectively.
Consider `CCOC(=O)c1sc(NC(=O)CSc2nnc(-c3ccc(OC)cc3)n2CCOC)nc1C`, for which the viability is 99% (inactive) in assay [1]; 97.2% (inactive) in assay [2]; 101% (inactive) in assay [3]; 79.6% in assay [4] (setting [7]); 101% in assay [4] (setting [8]). Moreover, the differential viability (reversal) in assay [4] (H69AR cells + 2 uM doxorubicin) is 21.8% (inactive). Further, the inhibition in assay [5] was -4.94% (inactive); in assay [6], 1.31% (inactive).

For orientation: viability means a read-out of living cells in per cent, often relative to untreated cells. The inhibition is the relative decrease from the control value, in per cent.
